From ChEMBL document CHEMBL1126768, “A mechanism-based inactivation study of neutral endopeptidase 24.11” (J Med Chem, 1993) come the findings set out here.

Substrate in data set [1]: N#CCC(=O)NC(Cc1ccccc1)C(=O)NC(Cc1ccccc1)C(=O)O
Put plainly: Michaelis-Menten constant determined for Angiotensin I converting enzyme.

Substrate in data set [2]: N#CCC(=O)NC(Cc1ccccc1)C(=O)NC(Cc1ccccc1)C(=O)O
Put plainly: Michaelis-Menten constant determined for Neutral endopeptidase (NEP). In a few lines: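 Recombinant human NEP from CHO cells (>99% pure), 0.5 μM in 50 mM HEPES pH 7.4 with 10% p-dioxane, incubated at 25 °C with inactivator at 0.5–7.5 μM final. Aliquots diluted 1:100 into DAGNPG assay solution (50 mM Tris pH 7.4, 37 °C), fluorescence read at ex 342/em 562 nm. Pseudo-first-order kobs plotted double-reciprocally against inactivator concentration to give kinact and Km.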

Substrate in data set [3]: N#CCC(=O)CC(Cc1ccccc1)C(=O)NC(Cc1ccccc1)C(=O)O

B1: Angiotensin-converting enzyme (Rattus norvegicus), P47820 (protein)
chain: MGAASGQRGRWPLSPPLLMLSLLLLLLLPPSPAPALDPGLQPGNFSADEAGAQLFADSYNSSAEVVMFQSTAASWAHDTNITEENARLQEEAALINQEFAEVWGKKAKELYESIWQNFTDQKLRRIIGSVQTLGPANLPLTQRLQYNSLLSNMSRIYSTGKVCFPNKTATCWSLDPELTNILASSRNYAKVLFAWEGWHDAVGIPLRPLYQDFTALSNEAYRQDGFSDTGAYWRSWYESPSFEESLEHLYHQVEPLYLNLHAFVRRALHRRYGDKYINLRGPIPAHLLGDMWAQSWENIYDMVVPFPDKPNLDVTSTMVQKGWNATHMFRVAEEFFTSLGLSPMPPEFWAESMLEKPADGREVVCHASAWDFYNRKDFRIKQCTRVTMDQLSTVHHEMGHVQYYLQYKDLHVSLRRGANPGFHEAIGDVLALSVSTPAHLHKIGLLDRVANDIESDINYLLKMALEKIAFLPFGYLVDQWRWGVFSGRTPPSRYNYDWWYLRTKYQGICPPVARNETHFDAGAKFHIPSVTPYIRYFVSFVLQFQFHQALCKEAGHQGPLHQCDIYQSTKAGAKLQQVLQAGCSRPWQEVLKDLVGSDALDASALMEYFQPVSQWLQEQNQRNGEVLGWPEYQWRPPLPDNYPEGIDLETDEAKANRFVEEYDRTAKVLWNEYAEANWHYNTNITIEGSKILLQKNKEVSNHTLKYGTWAKTFDVSNFQNSTIKRIIKKVQNVDRAVLPPNELEEYNQILLDMETTYSVANVCYTNGTCLSLEPDLTNIMATSRKYEELLWVWKSWRDKVGRAILPFFPKYVDFSNKIAKLNGYSDAGDSWRSSYESDDLEQDLEKLYQELQPLYLNLHAYVRRSLHRHYGSEYINLDGPIPAHLLGNMWAQTWSNIYDLVAPFPSAPSIDATEAMIKQGWTPRRIFKEADNFFTSLGLLPVPPEFWNKSMLEKPTDGREVVCHASAWDFYNGKDFRIKQCTSVNMEELVIAHHEMGHIQYFMQYKDLPVTFREGANPGFHEAIGDVLALSVSTPKHLHSLNLLSSEGSGYEHDINFLMKMALDKIAFIPFSYLIDQWRWRVFDGSITKENYNQEWWSLRLKYQGLCPPVPRSQGDFDPGSKFHVPANVPYIRYFISFIIQFQFHEALCRAAGHTGPLYKCDIYQSKEAGKLLADAMKLGYSKQWPEAMKIITGQPNMSASAIMNYFKPLTEWLVTENRRHGETLGWPEYTWTPNTARAEGSLPESSRVNFLGMYLEPQQARVGQWVLLFLGVALLVATVGLAHRLYNIHNHHSLRRPHRGPQFGSEVELRHS
Turning to B1, the Michaelis-Menten constant (Km) in data set [1] amounted to 10.5 mM.

B2: Neprilysin (Homo sapiens), P08473 (protein)
chain: MGKSESQMDITDINTPKPKKKQRWTPLEISLSVLVLLLTIIAVTMIALYATYDDGICKSSDCIKSAARLIQNMDATTEPCTDFFKYACGGWLKRNVIPETSSRYGNFDILRDELEVVLKDVLQEPKTEDIVAVQKAKALYRSCINESAIDSRGGEPLLKLLPDIYGWPVATENWEQKYGASWTAEKAIAQLNSKYGKKVLINLFVGTDDKNSVNHVIHIDQPRLGLPSRDYYECTGIYKEACTAYVDFMISVARLIRQEERLPIDENQLALEMNKVMELEKEIANATAKPEDRNDPMLLYNKMTLAQIQNNFSLEINGKPFSWLNFTNEIMSTVNISITNEEDVVVYAPEYLTKLKPILTKYSARDLQNLMSWRFIMDLVSSLSRTYKESRNAFRKALYGTTSETATWRRCANYVNGNMENAVGRLYVEAAFAGESKHVVEDLIAQIREVFIQTLDDLTWMDAETKKRAEEKALAIKERIGYPDDIVSNDNKLNNEYLELNYKEDEYFENIIQNLKFSQSKQLKKLREKVDKDEWISGAAVVNAFYSSGRNQIVFPAGILQPPFFSAQQSNSLNYGGIGMVIGHEITHGFDDNGRNFNKDGDLVDWWTQQSASNFKEQSQCMVYQYGNFSWDLAGGQHLNGINTLGENIADNGGLGQAYRAYQNYIKKNGEEKLLPGLDLNHKQLFFLNFAQVWCGTYRPEYAVNSIKTDVHSPGNFRIIGTLQNSAEFSEAFHCRKNSYMNPEKKCRVW
Consider B2, for which the Michaelis-Menten constant (Km) in data set [2] stood at 2.38 mM; in data set [3], 5.1 mM.
